The test system of assay [1] is L1210. In words: In vitro inhibition of L1210 leukemia cells growth. It counts as functional, cell-based. To be noted: Mus musculus. The procedure, abridged: (§1)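 Murine L1210 and PDD-resistant L1210/PDD cells kept in McCoy's 5A with 10% fetal calf serum. Compounds in water or Me2SO, or as suspensions, added to inoculated medium; Me2SO at most 0.2% final. Seeding about 5 × 10^4 cells/mL, then 96 h at 37 °C in 5% CO2. Density measured by electronic cell counter. ID50 (µg/mL) from growth inhibition.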

In assay [2] the test system is L1210. In words: In vitro inhibition of PDD resistant subline L1210/PDD growth. It counts as functional, cell-based. To be noted: Mus musculus. Put shortly:
as §1

The subject of assay [3] is Mus musculus. In words: Activity against L1210 leukemia cells was measured as treated by control on ip administration of 5 mg/kg in mice. It counts as functional, organism-based. Also noted: dose 5 mg/kg. To be noted: at 5 mg/kg.
Assay [4] deals with Mus musculus. In words: Activity against L1210 leukemia cells was measured as treated by control on ip administration of 1 mg/kg in mice. It counts as functional, organism-based. Further details: dose 1 mg/kg. Particulars: at 1 mg/kg.
The test system of assay [5] is Mus musculus. In words: Activity against L1210 leukemia cells was measured as treated by control on ip administration of 10 mg/kg in mice. To be noted: at 10 mg/kg. It counts as functional, organism-based. Also noted: dose 10 mg/kg.
Assay [6] relates to Mus musculus. In words: Activity against L1210 leukemia cells was measured as treated by control on ip administration of 50 mg/kg in mice;Toxic. Further details: dose 50 mg/kg. To be noted: at 50 mg/kg. It counts as functional, organism-based.
The test system of assay [7] is Mus musculus. The experiment in a line: Activity against L1210 leukemia cells was measured as treated by control on ip administration of 2.5 mg/kg in mice. It counts as functional, organism-based. Also noted: dose 2.5 mg/kg. Particulars: at 2.5 mg/kg.
Assay [8] has as its system Mus musculus. In words: Activity against L1210 leukemia cells was measured as treated by control on ip administration of 0.62 mg/kg in mice. It counts as functional, organism-based. Further details: dose 0.62 mg/kg. Particulars: at 0.62 mg/kg.
Assay [9] has as its system Mus musculus. The experiment in a line: Activity against L1210 leukemia cells was measured as treated by control on ip administration of 20 mg/kg in mice. To be noted: at 20 mg/kg. It counts as functional, organism-based. Also noted: dose 20 mg/kg.
For assay [10], the system named is Mus musculus. The experiment in a line: Activity against L1210 leukemia cells was measured as treated by control on ip administration of 1.25 mg/kg in mice. To be noted: at 1.25 mg/kg. It counts as functional, organism-based. Further details: dose 1.25 mg/kg.
Assay [11] has as its system Mus musculus. The experiment in a line: Activity against L1210 leukemia cells was measured as treated by control on ip administration of 40 mg/kg in mice. Further details: dose 40 mg/kg. It counts as functional, organism-based. Particulars: at 40 mg/kg.

Values joined by “and” are separate entries in the source; they are usually repeats but may differ in a detail not shown here. Equal entries are not always repeated.

What is called T/C is the ratio of treated to control.

As for “1-(4-pyridiniumyl)-2-(1-trichloroplatinum-4-pyridiniumyl)ethane”, the ID50 in [1] and in [2] was more than 10 µg/mL in each case.
On to “1-(trichloro-dihydroxy)platinum-3-pyridiniumammonium”, for which the ID50 is 4.5 µg/mL in assay [1] and more than 10 µg/mL in assay [2].
On to “1-chloroplatinumsulphate-3-pyridiniumammonium”, for which the results for the ID50 in assay [1] and in [2] were 4.6 µg/mL and more than 10 µg/mL, respectively.
The matching figures for “1-methyl-4-trichloroplatinumhexahydropyrazinediium”: 9 µg/mL and more than 10 µg/mL.
Regarding “1-pentachloroplatinum-3-pyridiniumammonium”, the ID50 was 4.4 µg/mL in assay [1] and more than 10 µg/mL in assay [2].
For “1-trichloroplatinum-1,4-diazoniabicyclo[2.2.2]octane”, the ID50 in [1] and in [2] was more than 10 µg/mL in each case.
Turning to “1-trichloroplatinum-3-pyridiniumammonium”, the ID50 in assay [1] and in assay [2] was more than 10 µg/mL throughout.
Regarding “1-trichloroplatinum-3-pyridiniumylmethanammonium”, the ID50 in assay [1] and in assay [2] was more than 10 µg/mL each time. The T/C in assay [3] is 123% and 138%; in assay [4] it was 100%; in assay [5], 125%; in assay [6], “Toxic”.
As to “1-trichloroplatinumhexahydro-1-pyridiniumammonium”, the ID50 is 4.2 µg/mL in assay [1] and more than 10 µg/mL in [2].
The matching figures for “1-trichloroplatinumhexahydropyrazinediium”: more than 10 µg/mL and more than 10 µg/mL.
“2,5-dimethyl-1-trichloroplatinumhexahydropyrazinediium”: the figures for the ID50 in assay [1] and in assay [2] were 10 µg/mL and more than 10 µg/mL, respectively.
As to “2-(1-ethylhexahydro-2-pyridiniumyl)-1-trichloroplatinumpyridinium”, the ID50 in assay [1] and in assay [2] was more than 10 µg/mL in each case.
In the case of “3-(1-methyltetrahydro-1H-2-pyrroliumyl)-1-trichloroplatinumpyridinium”, the ID50 in assay [1] and in [2] was more than 10 µg/mL each time.
As for “4-trichloroplatinum-4-azoniabicyclo[2.2.2]oct-2-ammonium”, the ID50 in assay [1] stood at 2 µg/mL; in [2], 5 µg/mL.
“N-methyl-1-trichloroplatinum-3-pyridiniumylmethanammonium”: the T/C came out at 126% in assay [7]; 110% in [8]; 120% in assay [3]; 130% in assay [5]; 133% in assay [9]; 122% in assay [10]. The ID50 in assay [1] and in [2] was more than 10 µg/mL in each case.
Take “ethyl(1-trichloroplatinum-2-pyridiniumyl)ammonium”: the ID50 in [1] and in assay [2] was more than 10 µg/mL in each case.
On to “ethyl(1-trichloroplatinum-2-pyridiniumylmethyl)ammonium”, for which the T/C in assay [7] was found to be 119%; in [3], 122%; in assay [11], 148%; in [5] it was 139%; in [9], 140%. Further, the ID50 in assay [1] and in [2] was more than 10 µg/mL each time.

(Values after ChEMBL document CHEMBL1122113, “Synthesis and antitumor activity of new platinum complexes” (J Med Chem, 1982).)
